In one data set the test system is Liver microsomes. The data set is described as follows: Intrinsic clearance in human liver microsomes after 15 mins. It is filed as ADME, Microsome. The essentials: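 Compound at 0.3 μmol/L (0.03% DMSO final) was incubated with pooled human liver microsomes (0.1 mg/mL protein) and an NADPH-generating system at 37 °C for 0 and 15 min. Reactions were quenched with acetonitrile/methanol containing internal standard. Parent depletion was measured by LC/MS/MS. Values are the mean of six measurements.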
A general note: Liver microsomes are a subcellular fraction often used to study metabolism.

The nature of data set [1]: Clearance in CD1 (ICR) mouse at 3 mg/kg, iv. The following applies: in vivo. Type of data set: ADME, organism-based. Also on record: dose 3 mg/kg, route intravenous. The essentials: (§1)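 Male fasted CD1 (ICR) mice dosed i.v. 3 mg/kg or p.o. 10 mg/kg (10 mL/kg each). Vehicle was DMSO/5% glucose with 1/250 volume 5 mol/L HCl (1:19 i.v., 1:9 p.o.). Vena cava blood was drawn at 0.083 (i.v. only), 0.25, 0.5, 1, 2, 4, 6, 8 and 24 h, n = 4 per time point. Plasma was extracted and assayed by reversed-phase HPLC with fluorescence detection. Values are the mean of four animals.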

Data set [2] is described as follows: Volume of distribution at steady state in CD1 (ICR) mouse 3 mg/kg, iv. It is filed as ADME, organism-based. Also on record: dose 3 mg/kg, route intravenous. The note with it: in vivo, read-out: Vdss. The essentials: as §1
Data set [3] in a line: AUC in CD1 (ICR) mouse at 3 mg/kg, iv. Type of data set: ADME, organism-based. Also on record: dose 3 mg/kg, route intravenous. The note with it: plasma. The procedure, abridged:
as §1

The nature of data set [4]: Terminal half life in CD1 (ICR) mouse at 3 mg/kg, iv. Type of data set: ADME, organism-based. Set-up: dose 3 mg/kg, route intravenous. The note with it: in vivo, read-out: beta t1/2 (converted). The procedure, abridged:
as §1

A short description of data set [5]: Cmax in CD1 (ICR) mouse at 10 mg/kg, po. Type of data set: ADME, organism-based. Set-up: dose 10 mg/kg, route oral. The following applies: in vivo. The essentials: as §1
Data set [6] in a line: Tmax in CD1 (ICR) mouse 10 mg/kg, po. Type of data set: ADME, organism-based. Set-up: dose 10 mg/kg, route oral. The note with it: in vivo. The procedure, abridged:
as §1

A short description of data set [7]: AUC in CD1 (ICR) mouse at 10 mg/kg, po. The following applies: plasma. It is filed as ADME, organism-based. Set-up: dose 10 mg/kg, route oral. The essentials:
as §1

Data set [8] is described as follows: Oral bioavailability in CD1 (ICR) mouse at 10 mg/kg. Type of data set: ADME, organism-based. The note with it: in vivo. The essentials:
as §1

SMILES strings stand for the structures.

The text below walks through data of ChEMBL document CHEMBL2086316, “Synthesis and structure-activity relationships of pyrazolo[1,5-a]pyridine derivatives: potent and orally active antagonists of corticotropin-releasing factor 1 receptor” (J Med Chem, 2012).

As usually defined, the clearance is the volume of plasma or blood freed of the substance per unit of time. By AUC is commonly meant concentration integrated over time. As usually defined, the Cmax is the maximum level reached in the sampled fluid or tissue. As a reminder, the Tmax is the time at which the peak concentration occurs. As usually defined, the bioavailability is dose-corrected exposure relative to a reference, in per cent. A high value points to much systemic uptake.

In the case of `COCc1cc(OC)c(-c2cccc3c(N(CC4CCOCC4)CC4CC4)c(C#N)nn23)c(OC)c1`, the CLint in the data set on Liver microsomes stood at 1100 µL/min/mg. The compound `CCc1nn2c(-c3c(C)cc(C)cc3OC)cccc2c1N(CCOC)CC1CC1` showed a CLint with Liver microsomes of 1690 µL/min/mg. On the same count and under the same terms, with `CCc1nn2c(-c3c(C)cc(OC)cc3OC)cccc2c1N(CC1CCOCC1)CC1CC1` the figure was 450 µL/min/mg; with `COc1cc(C)cc(OC)c1-c1cccc2c(N(CC3CCOCC3)CC3CC3)c(OC)nn12`, 570 µL/min/mg. On the same count and under the same terms, with `CCc1nn2c(-c3c(C)cc(C)cc3OC)cccc2c1N(CC1CC1)CC1CCOC1` (centres undefined) the figure was 1350 µL/min/mg; with `CCOCc1cc(OC)c(-c2cccc3c(N(CC4CCOCC4)CC4CC4)c(CC)nn23)c(OC)c1`, 520 µL/min/mg. Take `CCc1nn2c(-c3c(OC)cc(COC)cc3OC)cccc2c1N(CC1CCOCC1)CC1CC1.Cc1ccc(S(=O)(=O)O)cc1`: the clearance in data set [1] is 43.3 mL/min/kg. In [2], the Vd turned out to be 3.74 L/kg. The AUC in data set [3] came to 850 ng·h/mL; in data set [7], 870 ng·h/mL. Besides, the half-life in data set [4] is 2.2 h. In addition, in [5], the maximum concentration (Cmax) is 320 ng/mL. The time of peak concentration (Tmax) in data set [6] stood at 0.25 h. The bioavailability in [8] was determined as 31%. In the data set with Liver microsomes, `CCc1nn2c(-c3c(COC)cc(OC)cc3OC)cccc2c1N(CC1CCOCC1)CC1CC1` came in with a CLint of 530 µL/min/mg.

`COCc1cc(OC)c(-c2cccc3c(N(CC4CCOCC4)CC4CC4)c(SC)nn23)c(OC)c1` gave a CLint in the data set on Liver microsomes of 340 µL/min/mg. On the same count and under the same terms, with `CCCN(CC1CCOCC1)c1c(CC)nn2c(-c3c(OC)cc(C)cc3OC)cccc12` the figure was 890 µL/min/mg. Take `CCc1nn2c(-c3c(OC)cc(COC)cc3OC)cccc2c1N(CC1CCOCC1)CC1CC1`: the CLint with Liver microsomes was determined as 300 µL/min/mg. The same measure, in the same setting: for `CCCN(CC1CCOCC1)c1c(CC)nn2c(-c3c(OC)cc(COC)cc3OC)cccc12` the value was 700 µL/min/mg.

`CCc1nn2c(-c3c(OC)cc(C)cc3OC)cccc2c1N(CC1CCOCC1)CC1CC1` returned a CLint in the data set on Liver microsomes of 440 µL/min/mg. In the data set with Liver microsomes, `CCc1nn2c(-c3c(C)cc(C)cc3OC)cccc2c1N(CC1CCOCC1)CC1CC1` came in with a CLint of 450 µL/min/mg. Same read-out and setting: with `COCc1cc(OC)c(-c2cccc3c(N(CC4CCOCC4)CC4CC4)c(C)nn23)c(OC)c1` the figure was 110 µL/min/mg. In the data set on Liver microsomes, `COCc1cc(OC)c(-c2cccc3c(N(CC4CCOCC4)CC4CC4)c(OC)nn23)c(OC)c1` displayed a CLint of 760 µL/min/mg.

`CCc1nn2c(-c3c(C)cc(C)cc3OC)cccc2c1N(CC1CC1)CC1CC1` showed a CLint with Liver microsomes of 1120 µL/min/mg.

`CCc1nn2c(-c3c(OC)cc(OC)cc3OC)cccc2c1N(CC1CCOCC1)CC1CC1` had a CLint in the data set with Liver microsomes of 450 µL/min/mg.

With `CCc1nn2c(-c3cc(OC)c(OC)cc3OC)cccc2c1N(CC1CCOCC1)CC1CC1`, the CLint in the data set on Liver microsomes was 600 µL/min/mg. On the same count and under the same terms, for `CCc1nn2c(-c3c(C)cc(C)cc3OC)cccc2c1N(CCCF)CC1CC1` the value was 1410 µL/min/mg. In the data set on Liver microsomes, `CCc1nn2c(-c3c(OC)cccc3OC)cccc2c1N(CC1CCOCC1)CC1CC1` had a CLint of 740 µL/min/mg. In the data set on Liver microsomes, `CCc1nn2c(-c3c(C)cc(C)cc3OC)cccc2c1N(CC1CC1)CC1CCCO1` (centres undefined) returned a CLint of 1230 µL/min/mg.
